Laboratory results published in ChEMBL document CHEMBL4041524, “Synthesis and Characterization of a Novel γ-Aminobutyric Acid Type A (GABAA) Receptor Ligand That Combines Outstanding Metabolic Stability, Pharmacokinetics, and Anxiolytic Efficacy” (J Med Chem, 2016).

Experiments:
[1] = Drug uptake in Sprague-Dawley rat brain at 10 mg/kg, ip measured after 4 hrs; assay type: ADME, organism-based; details: read-out: Drug uptake
Method in brief: (§1)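 Rats were given 10 mg/kg i.p. (n = 3), and total plasma and brain concentrations were measured at 4 h. Unbound concentrations were calculated as Fu × total concentration, and Kp,uu = Cu,brain/Cu,plasma.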

[2] = target: GABA-A receptor; alpha-5/beta-3/gamma-2 (Homo sapiens) (UniProt P18507+P28472+P31644); test: Modulation of recombinant GABA alpha5beta3gamma2 receptor (unknown origin) expressed in Xenopus laevis oocytes assessed as change in GABA-induced EC(3 to 6) current by two-electrode voltage clamp assay; assay type: cell-based
Method in brief: (§2)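 Xenopus laevis oocytes expressing α1, α2, α3 or α5 β3γ2 GABAARs were recorded by two-electrode voltage clamp. Modulation of the GABA EC3-6 current (taken as 100%) was tested at 100 nM, 1 μM and 10 μM in the same cells. Values are mean ± SEM, n = 3–4.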

[3] = target: T1, GABA-A receptor; alpha-3/beta-3/gamma-2 (Homo sapiens) (UniProt P18507+P28472+P34903); test: Modulation of recombinant GABA alpha3beta3gamma2 receptor (unknown origin) expressed in Xenopus laevis oocytes assessed as change in GABA-induced EC(3 to 6) current at 1 uM by two-electrode voltage clamp assay; assay type: cell-based; method in brief: as §2
[4] = Half life in femoral artery/vein cannulated Sprague-Dawley rat at 1 mg/kg, iv administered […] as single dose by LC-MS/MS analysis; assay type: ADME, organism-based; details: in vivo
Method in brief: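 Male Sprague-Dawley rats (n = 3 per time point) were dosed 1 mg/kg i.v. or 10 mg/kg i.p. Plasma concentrations were measured at set time points. Clearance, Vdss and T½ came from the i.v. arm, and AUC, Cmax and Tmax from the i.p. arm.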

[5] = tested on: Liver; test: Metabolic stability in mouse liver microsomes assessed as compound remaining at 4 uM measured after 30 mins in presence of NADPH by LC-MS/MS analysis; assay type: ADME, microsome; details: 0.5 h
Method in brief: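 Human, mouse or rat liver microsomes were incubated with compound at 4 μM final for 30 min at 37 °C (n = 1). Percent of parent remaining was quantified by LC-MS/MS.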

[6] = target: GABA-A receptor; alpha-2/beta-3/gamma-2 (Homo sapiens) (UniProt P18507+P28472+P47869); test: Modulation of recombinant GABA alpha2beta3gamma2 receptor (unknown origin) expressed in Xenopus laevis oocytes assessed as change in GABA-induced EC(3 to 6) current at 1 uM by two-electrode voltage clamp assay; assay type: cell-based; method in brief: as §2
[7] = target: T1, GABA-A receptor; alpha-3/beta-3/gamma-2 (Homo sapiens); test: Modulation of recombinant GABA alpha3beta3gamma2 receptor (unknown origin) expressed in Xenopus laevis oocytes assessed as change in GABA-induced EC(3 to 6) current at 10 uM by two-electrode voltage clamp assay; assay type: cell-based; method in brief: as §2
[8] = tested on: Mus musculus; test: Toxicity in Swiss mouse assessed as change in motor coordination by measuring number of falls from the rotating rod at 10 mg/kg, ip administered 30 mins prior to testing measured for 2 mins by rotarod test relative to control; assay type: organism-based; details: in vivo
Method in brief: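 The same mice used for marble burying were placed on a rotarod at 4 r.p.m. for 2 min. No fall was scored success, one fall partial, and two falls failure.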

[9] = target: T2, GABA-A receptor; alpha-1/beta-3/gamma-2 (Homo sapiens, UniProt P14867+P18507+P28472); test: Binding affinity to human GABAA alpha1beta3gamma2 receptor expressed in HEK293 cells assessed as GABA-induced membrane potential change preincubated for 3 mins followed by addition of GABA measured after 3 mins by FLIPR assay; assay type: cell-based
T2 sequence (P14867 whole entry): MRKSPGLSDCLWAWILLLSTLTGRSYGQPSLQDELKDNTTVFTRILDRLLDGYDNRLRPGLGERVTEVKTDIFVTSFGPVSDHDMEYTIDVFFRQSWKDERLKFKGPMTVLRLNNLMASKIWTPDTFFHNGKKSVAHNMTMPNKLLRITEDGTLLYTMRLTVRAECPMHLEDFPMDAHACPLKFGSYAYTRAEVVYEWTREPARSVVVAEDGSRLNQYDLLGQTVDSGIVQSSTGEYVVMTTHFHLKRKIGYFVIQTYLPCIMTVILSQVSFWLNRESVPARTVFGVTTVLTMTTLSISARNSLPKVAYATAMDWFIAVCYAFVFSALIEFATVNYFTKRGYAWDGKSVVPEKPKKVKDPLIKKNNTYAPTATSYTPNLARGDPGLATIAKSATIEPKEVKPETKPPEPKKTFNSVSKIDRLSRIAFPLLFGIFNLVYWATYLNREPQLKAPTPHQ
T2 sequence (P18507 whole entry): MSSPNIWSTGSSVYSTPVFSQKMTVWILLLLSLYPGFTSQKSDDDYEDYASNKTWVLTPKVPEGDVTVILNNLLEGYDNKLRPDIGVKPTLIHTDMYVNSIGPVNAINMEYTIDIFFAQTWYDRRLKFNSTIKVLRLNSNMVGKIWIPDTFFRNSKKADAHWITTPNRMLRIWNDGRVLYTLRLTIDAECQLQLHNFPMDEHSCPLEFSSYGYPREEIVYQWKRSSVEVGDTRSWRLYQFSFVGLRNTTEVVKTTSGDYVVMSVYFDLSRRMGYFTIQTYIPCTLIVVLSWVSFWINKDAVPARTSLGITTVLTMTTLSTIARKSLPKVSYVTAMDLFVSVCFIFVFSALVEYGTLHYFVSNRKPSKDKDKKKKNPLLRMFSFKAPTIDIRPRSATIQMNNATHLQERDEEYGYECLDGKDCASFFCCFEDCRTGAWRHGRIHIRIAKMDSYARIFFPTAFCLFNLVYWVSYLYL
T2 sequence (P28472 whole entry): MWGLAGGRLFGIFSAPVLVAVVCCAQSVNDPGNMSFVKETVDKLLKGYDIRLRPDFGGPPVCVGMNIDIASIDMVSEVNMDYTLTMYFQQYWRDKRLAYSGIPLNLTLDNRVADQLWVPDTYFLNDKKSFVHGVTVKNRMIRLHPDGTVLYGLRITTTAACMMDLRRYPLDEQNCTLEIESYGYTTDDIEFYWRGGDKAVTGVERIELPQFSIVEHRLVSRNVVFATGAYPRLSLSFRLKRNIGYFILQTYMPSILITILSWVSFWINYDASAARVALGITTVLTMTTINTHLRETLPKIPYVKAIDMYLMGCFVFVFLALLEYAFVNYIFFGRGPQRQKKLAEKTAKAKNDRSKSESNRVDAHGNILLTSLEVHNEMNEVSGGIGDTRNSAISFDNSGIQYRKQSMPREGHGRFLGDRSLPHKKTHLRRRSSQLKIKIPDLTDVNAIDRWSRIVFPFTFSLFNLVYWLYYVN
Method in brief: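 Stably transfected HEK293T cells expressing α1β3γ2 (n = 2) or α3β3γ2 (n = 1) GABAARs. Membrane potential was read as fluorescence changes on a FLIPR Tetra, and EC50 was derived.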

[10] = Ratio of unbound concentration in Sprague-Dawley rat brain to plasma at 10 mg/kg, ip measured after 4 hrs; assay type: ADME, organism-based; method in brief: as §1
[11] = tested on: Rattus norvegicus; test: Anxiolytic like activity in water-deprived Sprague-Dawley rat assessed as increase in water drinking time during punished period at 60 mg/kg, po administered 30 mins prior to testing by Vogel conflict test relative to control; assay type: functional
Method in brief: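 Water-deprived male Sprague-Dawley rats (n = 6–8) drank during unpunished and punished periods, with licking suppressed by mild shock in punished periods. Compounds were given 30 min before testing. Analysis was ANOVA with Dunnett's test.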

C#Cc1ccc2c(c1)C(c1ccccn1)=NCc1c(-c3cnco3)ncn1-2
concentration at 4 h [1]: 2050 nM | Activity [2]: Dose-dependent effect | Activity [3]: 188% | half-life [4]: 1.4 h | Stability [5]: 90% | Activity [6]: 201% | Activity [7]: 332% | Activity [8]: Toxic | EC50 [9]: > 20 µM | K(p,uu,brain) [10]: 0.66 | Activity [11]: 200%
